The source of these data is publication PMC4410353 (Journal of nuclear medicine : official publication, Society …, 2009).

This assay is described as follows: 3-T MRI of gadofluorine M uptake in atherosclerotic-like lesions. The conditions noted are these: T1-weighted MRI 1 h after i.v. 0.5 μmol/kg. The assay is classed as in vivo, rabbit. In short, it runs like this: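 Rabbits had right femoral artery injury by air desiccation, then balloon angioplasty. The contralateral uninjured femoral artery served as control. Rabbits were imaged at 4–6 wk post-desiccation (n = 9), 3 wk post-angioplasty (n = 6) and 4 wk later (n = 4). 3-T T1-weighted turbo-spin-echo imaging (TR/TE 600/12 ms) was run 1 h after i.v. non-receptor-specific plaque-targeting contrast agent.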

For the molecule `CC(C(=O)NCC(=O)NCCCC[C@H](NC(=O)CO[C@H]1O[C@H](CO)[C@@H](O)[C@H](O)[C@@H]1O)C(=O)N1CCN(S(=O)(=O)C(F)(F)C(F)(F)C(F)(F)C(F)(F)C(F)(F)C(F)(F)C(F)(F)C(F)(F)F)CC1)N1CCN(CC(=O)O)CCN(CC(=O)O)CCN(CC(=O)O)CC1` (some centres unmarked) [gadofluorine M], the “MRI uptake in control arteries” value was “no gadofluorine M uptake”. Besides, the “MRI signal / uptake in injured vessels” value (all rabbits at all TPs) is “increased signal”.
